Experimental data from ChEMBL document CHEMBL5149984, “Discovery of HN37 as a Potent and Chemically Stable Antiepileptic Drug Candidate” (J Med Chem, 2021).

What was measured:
[1] = biological target: Potassium voltage-gated channel subfamily KQT member 2 (Rattus norvegicus) (UniProt O88943); assay: Agonist activity at rat Kv7.2 channel expressed in CHO cells assessed as shift of half voltage of maximal activation at 10 uM by whole cell patch clamp based electrophysiological method; settings: filed as agonist
Sequence of Potassium voltage-gated channel subfamily KQT member 2 (Rattus norvegicus) (O88943 whole entry, the tested form may be a part): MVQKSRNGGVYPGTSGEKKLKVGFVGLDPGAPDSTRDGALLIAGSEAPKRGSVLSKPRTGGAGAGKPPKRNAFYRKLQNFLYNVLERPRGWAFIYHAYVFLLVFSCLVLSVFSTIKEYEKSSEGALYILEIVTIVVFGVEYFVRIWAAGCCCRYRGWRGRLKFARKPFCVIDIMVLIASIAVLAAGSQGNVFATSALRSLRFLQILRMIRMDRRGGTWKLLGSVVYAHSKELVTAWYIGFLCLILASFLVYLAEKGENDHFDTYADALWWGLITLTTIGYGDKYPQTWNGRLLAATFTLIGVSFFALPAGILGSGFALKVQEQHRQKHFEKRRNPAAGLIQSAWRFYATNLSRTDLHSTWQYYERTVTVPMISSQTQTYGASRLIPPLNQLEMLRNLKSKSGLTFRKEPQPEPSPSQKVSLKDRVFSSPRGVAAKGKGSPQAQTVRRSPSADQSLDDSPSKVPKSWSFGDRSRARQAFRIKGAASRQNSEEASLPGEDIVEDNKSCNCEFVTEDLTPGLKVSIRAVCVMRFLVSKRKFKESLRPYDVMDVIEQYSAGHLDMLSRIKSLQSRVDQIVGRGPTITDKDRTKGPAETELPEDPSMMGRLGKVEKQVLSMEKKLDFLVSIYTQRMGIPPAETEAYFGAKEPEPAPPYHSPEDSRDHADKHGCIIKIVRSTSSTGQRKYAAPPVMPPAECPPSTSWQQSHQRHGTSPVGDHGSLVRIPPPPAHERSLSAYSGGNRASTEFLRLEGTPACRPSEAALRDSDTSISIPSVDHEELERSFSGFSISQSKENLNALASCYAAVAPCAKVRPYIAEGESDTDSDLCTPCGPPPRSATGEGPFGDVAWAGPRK
Method in brief: (§1)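 Rat KCNQ2 cotransfected with EGFP plasmid by Lipofectamine 3000 into CHO cells (DMEM/F12, 10% FBS; split 24 h before transfection). Whole-cell recording at room temperature. Pipette: 145 mM KCl, 1 mM MgCl2, 5 mM EGTA, 10 mM HEPES, 5 mM MgATP, pH 7.3. Bath, constantly perfused: 140 mM NaCl, 5 mM KCl, 2 mM CaCl2, 1.5 mM MgCl2, 10 mM glucose, 10 mM HEPES, pH 7.4. Signals filtered at 1 kHz. Compound at 10 μM. I/I0 is outward current amplitude with over without compound. ΔV1/2 is the shift in V1/2 from Boltzmann fits of activation curves. Mean ± SEM.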

[2] = biological target: Potassium voltage-gated channel subfamily KQT member 2 (Rattus norvegicus) (UniProt O88943); assay: Agonist activity at rat Kv7.2 channel expressed in CHO cells assessed as amplitude change of outward current at 10 uM by whole cell patch clamp based electrophysiological method; settings: filed as agonist; method in brief: as §1
Mus musculus [3] = assay: Anticonvulsant activity in MES induced Kunming mouse model of seizure at 30 mg/kg, po after 1 hr; type: functional
Method in brief: (§2)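 MES test in male KM mice. Compounds freshly suspended in 0.5% CMC-Na and given by gavage at 20 mL/kg; 160 V stimulus through ear clips. Protection scored as absence of hindlimb tonic extension; time course at 0.25, 0.5, 1 and 2 h, otherwise tested at 1 h. ED50 from dose−response by nonlinear regression; Fisher's exact test versus vehicle.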

Mus musculus [4] = assay: Anticonvulsant activity in pentylenetetrazol induced Kunming mouse model of seizure at 30 mg/kg, po after 1 hr; type: functional
Method in brief: (§3)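 sc-PTZ test in male KM mice. Compound suspended in 0.5% CMC-Na and given orally 1 h before PTZ (freshly dissolved in normal saline, 100 mg/kg). Protection against clonic seizures scored; ED50 by nonlinear regression.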

[5] = Neurotoxicity in po dosed Kunming mouse assessed as motor impairment after 1 hr by rotarod test; type: toxicity, organism-based; settings: in vivo, po, 1 h
Method in brief: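 Male KM mice dosed intragastrically with compound freshly suspended in 0.5% CMC-Na. Rotarod performance scored 1 h after dosing as the fraction of animals showing motor impairment. Fisher's exact test versus vehicle; TD50 from nonlinear dose−response fit.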

Mus musculus [6] = species: Mus musculus; assay: Anticonvulsant activity in C57BL/6 mouse 6 Hz seizure model at 44 mA measured after 1 hr; type: functional
Mus musculus [7] = species: Mus musculus; assay: Anticonvulsant activity in Kunming mouse assessed as reduction in Sc-PTZ induced seizure after 1 hr; type: functional; method in brief: as §3
Mus musculus [8] = species: Mus musculus; assay: Anticonvulsant activity in Kunming mouse assessed as reduction in MES-induced seizure after 1 hr; type: functional; method in brief: as §2
Mus musculus [9] = species: Mus musculus; assay: Anticonvulsant activity in C57BL/6 mouse 6 Hz seizure model at 32 mA measured after 1 hr; type: functional

| Compound | Activity [1] [mV] | Activity [2] | also measured |
| --- | --- | --- | --- |
| C#CCN(Cc1ccc(F)cc1)c1ccc(NC(=O)OC)cc1 | -24.2 | 3.27 | Activity (Mus musculus [3]): 50%; Activity (Mus musculus [4]): 60% |
| C#CCN(Cc1ccc(F)cc1)c1ccc(NC(=O)OC(C)(C)C)cc1 | -19.4 | 1.05 | – |
| C#CCN(Cc1ccc(F)cc1)c1ccc(NC(=O)OCC)cc1 | -7.26 | 1.99 | – |
| C#CCN(Cc1ccc(C)cc1)c1ccc(NC(=O)OC)cc1 | -5.77 | 1.05 | – |
| C#CCN(Cc1ccc(Br)cc1)c1ccc(NC(=O)OC)cc1 | -25.1 | 3.75 | – |
| CC[C@H](C(N)=O)N1CCCC1=O [LEVITIRACETAM] | – | – | Activity [5]: > 500 mg/kg; ED50 (Mus musculus [6]): 376 mg/kg; ED50 (Mus musculus [7]): > 500 mg/kg; ED50 (Mus musculus [8]): > 500 mg/kg; ED50 (Mus musculus [9]): 41.5 mg/kg |
| CC1(C)O[C@@H]2[C@@H](CO[C@@]3(COS(N)(=O)=O)OC(C)(C)O[C@@H]23)O1 [TOPIRAMATE] | – | – | Activity [5]: 379.2 mg/kg; ED50 (Mus musculus [6]): > 500 mg/kg; ED50 (Mus musculus [7]): > 200 mg/kg; ED50 (Mus musculus [8]): 35.5 mg/kg; ED50 (Mus musculus [9]): > 500 mg/kg |
| C#CCN(Cc1ccc(F)cc1)c1ccc(NC(=O)OC)cc1C#N | -9.62 | 1.94 | – |
| C#CCN(Cc1ccc(F)cc1)c1ccc(NC(=O)OC)c(C#N)c1 | -5.1 | 0.52 | – |
| C#CCN(Cc1ccc(F)cc1)c1ccc(NC(=O)OCc2ccccc2)cc1 | -11.5 | 2.09 | – |
| C#CCN(Cc1ccc(F)cc1)c1ccc(NC(=O)OC)c(Cl)c1 | -7.06 | 1.09 | – |
| C#CCN(Cc1ccc(F)c(F)c1)c1ccc(NC(=O)OC)cc1 | -14.9 | 2.52 | – |
| C#CCN(Cc1ccccc1F)c1ccc(NC(=O)OC)cc1 | -7.6 | 2.31 | – |
| C#CCN(Cc1ccc(F)cc1)c1ccc(NC(=O)OC)cc1Cl | -2.06 | 1.19 | – |
| C#CCN(Cc1ccc(F)cc1)c1ccc(NC(=O)OCC=C)cc1 | -14.5 | 1.01 | – |
| C#CCN(Cc1ccc(F)cc1)c1ccc(NC(=O)OC)cc1C | -3.42 | 1.4 | – |
| C#CCN(Cc1ccc(F)cc1)c1ccc(F)c(NC(=O)OC)c1 | -18.7 | 2.75 | – |

| Compound | Activity [1] [mV] | Activity [2] | also measured |
| --- | --- | --- | --- |
| C#CCN(Cc1ccc(F)cc1)c1ccc(NC(=O)OCC)c(N)c1 | -47.9 | 1.53 | – |
| C#CCN(Cc1ccc(F)cc1)c1ccc(NC(=O)OCC(C)C)cc1 | -14.3 | 1.23 | – |
| C#CCN(Cc1ccc(F)cc1)c1ccc(NC(=O)OC)cc1F | -9.06 | 1.39 | – |
| C#CCN(Cc1ccc(F)cc1)c1ccc(NC(=O)OC)c(OC(F)(F)F)c1 | -13.2 | 1.24 | – |
| C#CCN(Cc1ccc(F)cc1)c1ccc(NC(C)=O)cc1 | -6.09 | 1.8 | – |
| C#CCN(Cc1ccccc1Cl)c1ccc(NC(=O)OC)cc1 | -16.5 | 2.29 | – |
| C#CCN(Cc1cccc(F)c1)c1ccc(NC(=O)OC)cc1 | -21.1 | 2.33 | – |
| C#CCN(Cc1ccc(F)cc1)c1ccc(NC(=O)OC)c(C(F)(F)F)c1 | -10.4 | 1.42 | – |
| C#CCN(Cc1ccc(F)cc1)c1c(C)cc(NC(=O)OC)cc1C | 13.5 | 0.72 | – |
| C#CCN(Cc1ccc(F)cc1)c1ccc(NC(=O)OC)c(F)c1 | -22 | 2.09 | – |
| C#CCN(Cc1ccc(F)cc1)c1ccc(NC(=O)OCC2COC(C)(C)O2)cc1 (stereo not drawn) | -3.95 | 2.11 | – |
| C#CCN(Cc1ccc(F)cc1)c1cccc(NC(=O)OC)c1 | 3.6 | 1.65 | – |
| C#CCN(Cc1ccc(F)cc1)c1ccccc1NC(=O)OC | – | 0.95 | – |
| C#CCN(Cc1ccc(F)cc1)c1ccc(NC(=O)OC)c(C)c1 | -23.3 | 4.8 | – |
| C#CCN(Cc1ccc(F)c(C(F)(F)F)c1)c1ccc(NC(=O)OC)cc1 | -15.6 | 1.33 | – |
| C#CCN(Cc1cccc(OC)c1)c1ccc(NC(=O)OC)cc1 | -12.5 | 2.72 | – |
